# Screening results: PubChem, Broad Institute
# Shn3 3UTR inh = reduction of Shn3 3'UTR firefly luciferase signal, primary screen, Schnurri-3 inhibitor project, cell-based, Clone20 osteoblasts, set 2; Clone20 osteoblast Shn3 3'UTR firefly luciferase, 24 h; inhibition, % at 12.5 µM; AID 588674, 2011; 360,000 tested, 0.52% active;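 active = mean inhibition of at least 75% with every replicate also reaching 75%; inconclusive = mean inhibition at least 75% but some replicate below; inactive = mean inhibition below 75%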
# EWS-Fli inh = EWS/Fli-driven NR0B1 reporter inhibitors, primary screen, A673 cells, NR0B1 luciferase, luminescence, MLPCN library; viability-normalised; inhibition, % at 12.6 µM; 350,000 tested, 0.67% active;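 active = mean inhibition of at least 50% after viability correction, with every replicate also passing that limit; inconclusive = mean reaches 50% but only one of two replicates passes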;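 also: firefly luciferase signal divided by Alamar Blue viability fluorescence both relative to DMSO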
# aSyn UTR inh = MLPCN primary screen, SNCA 5' untranslated region. alpha-synuclein 5'UTR reporter, inhibitor activity. inhibition, % (tested at 7.5 µM). 300,000 tested, 0.82% active; in the data active = inhibition above about 60%; inconclusive = no clear call, values can overlap the other calls;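 also: H4 neuroglioblastoma cells stably carrying SNCA 5'UTR luciferase fusion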
# LMP1 NFkB inh = EBV LMP1-driven NF-kappaB luciferase reporter inhibitors, primary screen, cell-based, luminescence, single point; LMP1-induced NF-kappaB luciferase reporter cells; inhibition, % at 12.5 µM; 350,000 tested, 0.69% active; in the data active = inhibition above about 41%; inconclusive = no clear call, values can overlap the other calls
# PAX8 reporter = inhibitors of PAX8-driven TPO luciferase reporter, primary screen, RMG-I cells, single concentration. SteadyGlo, 24 h. 360,000 tested, 1.2% active. AID 652154, 2013. inhibition, % at 12.6 µM;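 active = mean replicate inhibition at least 60% with every replicate also reaching 60%; inconclusive = only one of the two criteria is met; inactive = mean below 60% and not all replicates reaching 60%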;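 also: luciferase light reporting Pax8 driven TPO promoter activity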
# FN deposit inh = inhibitors of fibronectin matrix deposition, primary screen, AH1F cells, Alexa488-fibronectin fluorescence, plate reader | inhibition, % at 12.6 µM | AH1F fibroblasts, overnight | AID 743247, 2014 | 350,000 tested, 0.086% active;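 active = mean inhibition across replicates of 30% or more, regardless of how many single replicates reach that level; inconclusive = mean under 30% yet at least half of replicates reach 30%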
#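 material = AH1F fibroblast monolayer depositing Alexa488-labelled fibronectin into matrix | amount = 10000 AH1F cells/well | buffer or medium = DMEM plus 2% serum, read in PBS | incubation = 1 h cell adhesion before compound, then overnight fibronectin incubation | detection = fluorescence at 485 nm excitation, 525 nm emission | evaluation = percent inhibition as loss of matrix-bound fibronectin fluorescence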
# Hits are given with their value; 0 = inactive; ? = inconclusive; - = not tested or not shown. The list is not random: actives were taken first. Their share in the collection is about 2.1%.
SMILES,Shn3 3UTR inh,EWS-Fli inh,aSyn UTR inh,LMP1 NFkB inh,PAX8 reporter,FN deposit inh
C[C@@H]1CN([C@H](C)CO)C(=O)c2cc(NS(=O)(=O)c3cn(C)cn3)ccc2O[C@H]1CN(C)S(C)(=O)=O,-,0,-,-,-,-
O=C(Cc1ccc(Cl)cc1)Nc1ccc(N2CCN(C(=O)c3ccco3)CC2)cc1,90.0,-,0,0,-,-
COc1cccc2sc(N(CCCN(C)C)C(=O)c3ccc(S(=O)(=O)N4CCc5ccccc5C4)cc3)nc12,0,-,94,-,0,-
CCCCCC(=O)N1C[C@H](n2cc(-c3ccc(F)cc3)nn2)[C@@H](O)C[C@@H]1c1ccc(Cl)cc1,0,0,-,0,82,0
C=CCC[C@H](Cc1ccc(F)cc1)C(=O)OC[C@@H](NC(=O)[C@@H](CC=C)CC(=O)N(CCO)Cc1ccccc1)C(C)(C)C,0,0,-,0,64.1,0
O=C(Cn1cc(/C=C\[N+](=O)[O-])c2ccccc21)Nc1ccccc1,94.5,0,0,0,0,0
COc1ccc(OC)c(CNC(=O)CCn2nc(C)c3c(C)n(-c4ccccc4)nc3c2=O)c1,0,0,0,0,0,0
COC(=O)[C@@]1(Cc2ccc(F)cc2)[C@H]2c3cc(C(=O)N(C)C)n(CCc4ccccn4)c3C[C@H]2CN1C(=O)c1ccccc1,-,0,0,-,0,0
Cn1cnc(S(=O)(=O)N2CCCCN3[C@H](C2)[C@H](c2ccc(C4=CCCC4)cc2)[C@@H]3CO)c1,-,0,-,-,0,-
COc1cccc2sc(N(CCCN(C)C)C(=O)c3ccc(S(=O)(=O)N4CCCc5ccccc54)cc3)nc12,0,0,64,0,-,0
COc1ccc(S(=O)(=O)N2CC[C@@H]3[C@H](CO)N(C)c4ccc(-c5ccccc5F)cc4[C@@H]32)cc1,-,0,-,-,0,0
NC(=O)/C=C/C(=O)Nc1ccc(Cl)cc1,0,0,0,0,0,0
O=C1NC(Cc2ccc(O)cc2)c2nc3ccc(F)cc3c(=O)n2-c2cc3ccccc3cc21 (stereo unspecified),0,64,-,0,0,0
COc1ccccc1C1c2ccc3ccccc3c2Oc2ncn(CCN(C)C)c(=N)c21 (stereo unspecified),0,0,0,48,0,0
O=c1c2ccc(Cl)cc2nc(-c2cccc(C(F)(F)F)c2)n1O,0,-,77.5,0,-,-
C[C@H](CO)N1C[C@H](C)[C@@H](CN(C)S(=O)(=O)c2ccccc2)Oc2c(NC(=O)C3CCOCC3)cccc2C1=O,-,0,-,-,0,-
O=C(Nc1ccc(-c2nc3ccccc3[nH]2)cc1)C1CCCO1 (stereo unspecified),0,0,77,0,-,-
CN(C)C(=O)[C@@H]1[C@@H](CO)[C@@H]2Cn3c(ccc(C4=CCCC4)c3=O)[C@H]1N2CCC(F)(F)F,-,0,-,-,0,-
O=C(Nc1ccc2oc(=O)ccc2c1)c1ccc(-c2cccc(Cl)c2)o1,0,0,0,0,0,0
CCNC(=O)C[C@H]1CC[C@@H]2[C@H](COC[C@@H](O)CN2C(=O)c2cc(Cl)cc(Cl)c2)O1,-,-,-,-,-,0
N#C/C(=N/Nc1ccc(OC(F)(F)F)cc1)C(N)=S,0,0,0,0,80.8,0
O=CNc1cc(-c2cccc(F)c2)cn2c(-c3ccc(F)cc3)cnc12,0,0,-,-,0,0
N/C(=N\OC(=O)c1ccc(Cl)c(Cl)c1)c1ccccn1,0,-,0,0,-,0
Cn1c(=O)oc2cc(S(=O)(=O)N3CCCc4ccccc43)ccc21,0,59,0,0,0,0
CCn1c(C)nc2cc(C(=O)N/N=C/c3ccccc3)ccc21,0,0,0,0,0,0
SMILES,Shn3 3UTR inh,EWS-Fli inh,aSyn UTR inh,LMP1 NFkB inh,PAX8 reporter,FN deposit inh
CC(=O)C(C(c1ccccc1)c1c[nH]c2ccccc12)[N+](=O)[O-] (stereo unspecified),0,51.3,0,0,0,0
Nc1ccc(-c2nc3c(Cl)cc(N)cc3[nH]2)cc1,0,-,85.2,0,-,-
Cc1ccc(S(=O)(=O)Nc2ccc3c(c2)C(=O)N([C@H](C)CO)C[C@@H](C)[C@@H](CN(C)S(=O)(=O)c2ccc(Cl)cc2)OCCCC[C@H](C)O3)cc1,-,0,-,-,0,0
COc1ccc(C(=O)Nc2ccc3ccccc3c2)cc1,0,60.7,0,0,0,0
CCOc1ccc(-c2cc(CCCC(=O)NCc3ccco3)no2)cc1,0,71,73,0,0,0
Cc1c(C(=O)N/N=C/c2c(O)ccc3ccccc23)nnn1-c1nonc1N,0,0,63.4,0,0,0
COc1ccc(C2=NN(C(=O)CSC3=NN4CCCC(=O)N=C4S3)C(c3cccc(OC)c3OC)C2)cc1 (stereo unspecified),0,0,0,77,0,0
CC(=O)c1ccc(NC(=O)c2ccc3snnc3c2)cc1,0,-,0,0,0,0
Cc1ccccc1N(Cc1cc(=O)[nH]c2ccccc12)C(=O)CCl,0,0,0,0,83,0
CC1=NN(c2nc(-c3ccc(C)cc3)cs2)C(=O)C1N=Nc1ccc2ccccc2c1 (stereo unspecified),0,-,0,0,-,-
CCC[n+]1c(C)sc2c3c(ccc21)CCCC3,92.1,-,-,0,-,-
COc1ccc(S(=O)(=O)N2CCCCN3[C@H](C2)[C@@H](c2ccc(C#CC(C)C)cc2)[C@@H]3CO)cc1,-,0,-,-,90.8,-
C[C@@H]1CCCCO[C@@H](CN(C)Cc2ccc3c(c2)OCO3)[C@@H](C)CN([C@@H](C)CO)C(=O)c2cc(NC(=O)CCCN(C)C)ccc2O1,-,0,-,-,0,-
O=C1C=CC(=O)N1c1ccc(OC(F)F)cc1,91,0,-,0,0,0
Cc1ccccc1N(Cc1cc(=O)[nH]c2ccccc12)C(=O)C(C)C,0,0,0,0,0,0
C[C@@H]1CN([C@@H](C)CO)C(=O)c2cc(NC(=O)CCC(F)(F)F)ccc2O[C@@H](C)CCCCO[C@H]1CN(C)Cc1ccccc1,-,0,-,-,0,0
O=C(NC1Cc2ccccc2C1)[C@H]1[C@H](CO)[C@H]2Cn3c(cccc3=O)[C@@H]1N2C(=O)CC1CC1,-,0,-,-,0,-
